Assay type in all cases: ADME
Common to all, as to conditions: recombinant enzyme

Series [1] addresses T1, Cytochrome P450 3A5 (Homo sapiens, UniProt P20815). Briefly: Drug level assessed as human recombinant CYP3A5 in presence of human P450 oxidoreductase and b5-mediated drug metabolism treated with 10 uM of PF-04981517 by HPLC-MS analysis in presence of NADPH. In a few lines:
(§1)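 Recombinant CYP3A4 or CYP3A5 (50 pmol/ml final) added, without preincubation, to 10 µM CYP3cide with NADPH (final 1 mM) in 100 mM phosphate pH 7.4. Trapping incubations also held 200 µM KCN or 5 mM GSH (final). Incubated 1 h at 37°C, quenched with acetonitrile, dried, reconstituted. Metabolites analysed by LC/Orbitrap ESI-MS.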

Series [2] deals with T2, Cytochrome P450 3A4 (Homo sapiens, UniProt P08684). Nature of the series: Drug level assessed as human recombinant CYP3A4 in presence of human P450 oxidoreductase and b5-mediated drug metabolism treated with 10 uM of PF-04981517 by HPLC-MS analysis in presence of NADPH. The gist of the method:
as §1

Series [3] addresses T2, Cytochrome P450 3A4. Briefly: Drug level assessed as human recombinant CYP3A4 in presence of human P450 oxidoreductase and b5-mediated drug metabolism treated with 10 uM of PF-04981517 by HPLC-MS analysis in presence of KCN and NADPH. In a few lines:
as §1

Series [4] addresses T1, Cytochrome P450 3A5. Briefly: Drug level assessed as human recombinant CYP3A5 in presence of human P450 oxidoreductase and b5-mediated drug metabolism treated with 10 uM of PF-04981517 by HPLC-MS analysis in presence of KCN and NADPH. The gist of the method: as §1
The target of series [5] is T1, Cytochrome P450 3A5. Briefly: Drug metabolism assessed as human recombinant CYP3A5 in presence of human P450 oxidoreductase and b5-mediated compound formation at 10 uM by HPLC-MS analysis in presence of KCN. The gist of the method:
as §1

Drawing on ChEMBL document CHEMBL3526089, “Selective mechanism-based inactivation of CYP3A4 by CYP3cide (PF-04981517) and its utility as an in vitro tool for delineating the relative roles of CYP3A4 versus CYP3A5 in the metabolism of drugs” (Drug Metab Dispos, 2012), this text covers Drug metabolism for 4 compounds.

Structures are written as SMILES.

T1 sequence (P20815 whole entry): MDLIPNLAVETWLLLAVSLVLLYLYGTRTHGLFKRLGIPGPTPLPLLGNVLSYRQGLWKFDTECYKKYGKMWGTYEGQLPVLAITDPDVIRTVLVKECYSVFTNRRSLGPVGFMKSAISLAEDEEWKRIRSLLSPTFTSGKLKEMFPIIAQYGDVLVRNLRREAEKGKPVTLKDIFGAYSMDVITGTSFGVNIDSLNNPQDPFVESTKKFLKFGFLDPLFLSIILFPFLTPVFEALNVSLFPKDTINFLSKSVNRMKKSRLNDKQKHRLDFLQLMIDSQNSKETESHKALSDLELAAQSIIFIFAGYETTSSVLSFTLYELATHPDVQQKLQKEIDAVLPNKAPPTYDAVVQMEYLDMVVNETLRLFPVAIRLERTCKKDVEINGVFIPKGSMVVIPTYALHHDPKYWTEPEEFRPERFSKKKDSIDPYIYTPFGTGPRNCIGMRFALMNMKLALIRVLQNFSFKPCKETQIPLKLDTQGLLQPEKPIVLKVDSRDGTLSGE
T2 sequence (P08684 whole entry): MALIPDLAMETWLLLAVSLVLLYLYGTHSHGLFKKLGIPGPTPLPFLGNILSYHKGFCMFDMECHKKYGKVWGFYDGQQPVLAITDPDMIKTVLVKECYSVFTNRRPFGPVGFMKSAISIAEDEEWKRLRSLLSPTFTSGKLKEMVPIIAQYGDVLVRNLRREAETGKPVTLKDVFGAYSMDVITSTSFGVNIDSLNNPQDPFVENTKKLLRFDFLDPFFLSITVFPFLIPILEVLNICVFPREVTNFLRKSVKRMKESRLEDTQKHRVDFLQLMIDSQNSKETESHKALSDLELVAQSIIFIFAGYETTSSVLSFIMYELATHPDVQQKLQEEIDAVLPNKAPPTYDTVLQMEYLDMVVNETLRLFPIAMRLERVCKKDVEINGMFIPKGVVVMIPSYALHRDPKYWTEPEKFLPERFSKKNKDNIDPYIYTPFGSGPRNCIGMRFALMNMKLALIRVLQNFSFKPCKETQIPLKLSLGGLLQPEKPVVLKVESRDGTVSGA

Regarding `Cc1ccc(-c2c(-c3nn(C)c4ncnc(N5CC[C@H]([N+]6=CCCCC6)C5)c34)cnn2C)cc1`, the Drug metabolism result at Cytochrome P450 3A5 [1], on Cytochrome P450 3A4 [2], at Cytochrome P450 3A4 [3] and at Cytochrome P450 3A5 [4] was “metabolite_detected” in each case.
For `Cc1ccc(-c2c(-c3nn(C)c4ncnc(N5CC[C@H](N6CCCCC6)C5)c34)cnn2CO)cc1`, the Drug metabolism result on Cytochrome P450 3A5 [1], on Cytochrome P450 3A4 [2], at Cytochrome P450 3A4 [3] and at Cytochrome P450 3A5 [4] was “metabolite_detected” in each case.
For the compound `Cc1ccc(-c2c(-c3nn(C)c4ncnc(N5CC[C@H](N6CCCCC6=O)C5)c34)cnn2C)cc1`, the Drug metabolism result at Cytochrome P450 3A5 [5] is on record as “metabolite_detected”.
Consider `Cc1ccc(-c2c(-c3nn(C)c4ncnc(N5CC[C@H](N)C5)c34)cnn2C)cc1`, for which the Drug metabolism result at Cytochrome P450 3A5 [5] is on record as “metabolite_detected”.
